Laboratory results taken from ChEMBL document CHEMBL1151470, “Pharmacokinetic interaction between fosamprenavir-ritonavir and rifabutin in healthy subjects” (Antimicrob Agents Chemother, 2008).

Key:
Homo sapiens [1] = assay: Toxicity in human assessed as renal and urinary disorder at 150 mg, […] with 700 mg fosamprenavir and 100 mg ritonavir po BID; type: organism-based, Urine; settings: in vivo
Homo sapiens [2] = assay: Toxicity in human assessed as gastrointestinal disorder at 150 mg, po QOD coadministered with 700 mg fosamprenavir and 100 mg ritonavir po BID; settings: in vivo
Homo sapiens [3] = assay: AUC (0 to 48 hrs) in human assessed as dAc-RFB level at 300 mg, po QD; type: ADME, organism-based, Plasma; set-up: dose 300 mg, time < 48 hr, route oral; settings: in vivo
Procedure, shortened: (§1)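 Volunteers took RFB 300 mg QD alone to steady state. Serial EDTA plasma was sampled on the last treatment day at predose and 0.5–24 h, then stored at –20°C. AUC0-24 came from noncompartmental analysis (linear up/log-linear down trapezoidal) using actual times, and was doubled to estimate AUC0-48.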

Homo sapiens [4] = assay: Toxicity in human assessed as musculoskeletal and connective tissue disorder at 300 mg, po QD; type: organism-based; settings: in vivo
Homo sapiens [5] = assay: Toxicity in human assessed as pain at 150 mg, […] with 700 mg fosamprenavir and 100 mg ritonavir po BID; type: organism-based; settings: in vivo
Homo sapiens [6] = assay: Toxicity in human assessed as increase in ALT level at 300 mg, po QD; type: organism-based; settings: in vivo
Homo sapiens [7] = assay: Toxicity in human assessed as increase in ALT level at 150 mg, […] with 700 mg fosamprenavir and 100 mg ritonavir po BID; type: organism-based; settings: in vivo
Homo sapiens [8] = assay: Toxicity in human assessed as skin and subcutaneous tissue disorder at 150 mg, […] with 700 mg fosamprenavir and 100 mg ritonavir po BID; type: organism-based; settings: in vivo
Homo sapiens [9] = assay: Toxicity in human assessed as blood and lymphatic system disorder at 150 mg, […] with 700 mg fosamprenavir and 100 mg ritonavir po BID; type: organism-based; settings: in vivo
Homo sapiens [10] = assay: Toxicity in human assessed as pollakiurea at 150 mg, po QOD coadministered with 700 mg fosamprenavir and 100 mg ritonavir po BID; settings: in vivo
Homo sapiens [11] = assay: Toxicity in human assessed as myalgia at 300 mg, po QD; type: organism-based; settings: in vivo
Homo sapiens [12] = assay: Toxicity in human assessed as myalgia at 150 mg, po QOD coadministered with 700 mg fosamprenavir and 100 mg ritonavir po BID; settings: in vivo
Homo sapiens [13] = assay: Toxicity in human assessed as musculoskeletal and connective tissue disorder at 150 mg, […] with 700 mg fosamprenavir and 100 mg ritonavir po BID; type: organism-based; settings: in vivo
Homo sapiens [14] = assay: Toxicity in human assessed as skin and subcutaneous tissue disorder at 300 mg, po QD; type: organism-based; settings: in vivo
Homo sapiens [15] = assay: Toxicity in human assessed as chills at 150 mg, […] with 700 mg fosamprenavir and 100 mg ritonavir po BID; type: organism-based; settings: in vivo
Homo sapiens [16] = assay: Toxicity in human assessed as nervous system disorder at 300 mg, po QD; type: organism-based; settings: in vivo
Homo sapiens [17] = assay: Toxicity in human assessed as diarrhea disorder at 150 mg, po QOD coadministered with 700 mg fosamprenavir and 100 mg ritonavir po BID; settings: in vivo
Homo sapiens [18] = assay: Toxicity in human assessed as insomnia at 300 mg, po QD; type: organism-based; settings: in vivo
Homo sapiens [19] = assay: Toxicity in human assessed as headache at 300 mg, po QD; type: organism-based; settings: in vivo
Homo sapiens [20] = assay: Toxicity in human assessed as blood and lymphatic system disorder at 300 mg, po QD; type: organism-based; settings: in vivo
[21] = AUC (0 to 48 hrs) in human at 150 mg, […] coadministered with 700 mg fosamprenavir and 100 mg ritonavir po BID; type: ADME, organism-based; set-up: time < 48 hr, dose 150 mg, route oral; settings: plasma
Procedure, shortened: (§2)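 Healthy volunteers received RFB 150 mg every other day with FPV-RTV 700/100 mg BID to steady state. Serial EDTA plasma was sampled on the last treatment day at predose and 0.5–24, 36 and 48 h, then stored at –20°C. AUC0-48 came from noncompartmental analysis (linear up/log-linear down trapezoidal) using actual elapsed sampling times.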

Homo sapiens [22] = assay: Toxicity in human assessed as decrease in neutrophile count at 300 mg, po QD; type: organism-based; set-up: scale not given: the % may be the effect or the level left; settings: in vivo
Homo sapiens [23] = assay: Toxicity in human assessed as headache at 150 mg, […] with 700 mg fosamprenavir and 100 mg ritonavir po BID; type: organism-based; settings: in vivo
Homo sapiens [24] = assay: Toxicity in human assessed as chromaturia at 300 mg, po QD; type: organism-based; settings: in vivo
Homo sapiens [25] = assay: Toxicity in human assessed as neutropenia at 150 mg, […] with 700 mg fosamprenavir and 100 mg ritonavir po BID; type: organism-based; settings: in vivo
Homo sapiens [26] = assay: Toxicity in human assessed as diarrhea at 300 mg, po QD; type: organism-based; settings: in vivo
Homo sapiens [27] = assay: Toxicity in human assessed as chromaturia at 150 mg, po QOD coadministered with 700 mg fosamprenavir and 100 mg ritonavir po BID; settings: in vivo
Homo sapiens [28] = assay: Toxicity in human assessed as thrombocytopenia at 150 mg, […] with 700 mg fosamprenavir and 100 mg ritonavir po BID; type: organism-based; settings: in vivo
Homo sapiens [29] = assay: Toxicity in human assessed as rash generalized at 150 mg, […] with 700 mg fosamprenavir and 100 mg ritonavir po BID; type: organism-based; settings: in vivo
Homo sapiens [30] = assay: Toxicity in human assessed as increase in neutrophile count at 150 mg, […] with 700 mg fosamprenavir and 100 mg ritonavir po BID; type: organism-based; settings: in vivo
Homo sapiens [31] = assay: Toxicity in human assessed as neutropenia at 300 mg, po QD; type: organism-based; settings: in vivo
Homo sapiens [32] = assay: Toxicity in human assessed as chills at 300 mg, po QD; type: organism-based; settings: in vivo
Homo sapiens [33] = assay: Toxicity in human assessed as fatigue at 150 mg, […] with 700 mg fosamprenavir and 100 mg ritonavir po BID; type: organism-based; settings: in vivo
Homo sapiens [34] = assay: Toxicity in human assessed as pain at 300 mg, po QD; type: organism-based; settings: in vivo
Homo sapiens [35] = assay: Toxicity in human assessed as nervous system disorder at 150 mg, […] with 700 mg fosamprenavir and 100 mg ritonavir po BID; type: organism-based; settings: in vivo
Homo sapiens [36] = assay: Toxicity in human assessed as pollakiurea at 300 mg, po QD; type: organism-based; settings: in vivo
Homo sapiens [37] = assay: Toxicity in human assessed as increase in neutrophile count at 300 mg, po QD; type: organism-based; settings: in vivo
Homo sapiens [38] = assay: Toxicity in human assessed as nausea at 300 mg, po QD; type: organism-based; settings: in vivo
[39] = Cmax in human at 300 mg, po QD; settings: in vivo
Homo sapiens [40] = assay: Toxicity in human assessed as insomnia at 150 mg, […] with 700 mg fosamprenavir and 100 mg ritonavir po BID; type: organism-based; settings: in vivo
clinical = settings: human, in vivo, po
Homo sapiens [41] = assay: Toxicity in human assessed as fatigue at 300 mg, po QD; type: organism-based; settings: in vivo
Homo sapiens [42] = assay: AUC (0 to 48 hrs) in human assessed as dAc-RFB level at 150 mg, […] coadministered with 700 mg fosamprenavir and 100 mg ritonavir po BID; type: ADME, organism-based, Plasma; set-up: dose 150 mg, time < 48 hr, route oral; settings: in vivo; procedure, shortened: as §2
Homo sapiens [43] = assay: Toxicity in human assessed as thrombocytopenia at 300 mg, po QD; type: organism-based; settings: in vivo
[44] = AUC (0 to 48 hrs) in human at 300 mg, po QD; type: ADME, organism-based; set-up: time < 48 hr, dose 300 mg, route oral; settings: plasma; procedure, shortened: as §1
Homo sapiens [45] = assay: Toxicity in human assessed as psychiatric disorder at 150 mg, […] with 700 mg fosamprenavir and 100 mg ritonavir po BID; type: organism-based; settings: in vivo
Homo sapiens [46] = assay: Toxicity in human assessed as rash generalized at 300 mg, po QD; type: organism-based; settings: in vivo
Homo sapiens [47] = assay: Toxicity in human assessed as gastrointestinal disorder at 300 mg, po QD; type: organism-based; settings: in vivo
Homo sapiens [48] = assay: Toxicity in human assessed as general disorder at 150 mg, […] with 700 mg fosamprenavir and 100 mg ritonavir po BID; type: organism-based; settings: in vivo
Homo sapiens [49] = assay: Toxicity in human assessed as general disorder at 300 mg, po QD; type: organism-based; settings: in vivo
Homo sapiens [50] = assay: Toxicity in human assessed as renal and urinary disorder at 300 mg, po QD; type: organism-based, Urine; settings: in vivo
Homo sapiens [51] = assay: Toxicity in human assessed as decrease in neutrophile count at 150 mg, […] with 700 mg fosamprenavir and 100 mg ritonavir po BID; type: organism-based; set-up: scale not given: the % may be the effect or the level left; settings: in vivo
Homo sapiens [52] = assay: Toxicity in human assessed as psychiatric disorder at 300 mg, po QD; type: organism-based; settings: in vivo
Homo sapiens [53] = assay: Toxicity in human assessed as nausea at 150 mg, po QOD coadministered with 700 mg fosamprenavir and 100 mg ritonavir po BID; settings: in vivo

Question: What does the source list for `CO[C@H]1/C=C/O[C@@]2(C)Oc3c(C)c(O)c4c(c3C2=O)C2=NC3(CCN(CC(C)C)CC3)NC2=C(NC(=O)/C(C)=C\C=C\[C@H](C)[C@H](O)[C@@H](C)[C@@H](O)[C@@H](C)[C@H](OC(C)=O)[C@@H]1C)C4=O` [RIFABUTIN]?
Answer: Activity (Homo sapiens [1]): 50%; Activity (Homo sapiens [2]): 7%; AUC (Homo sapiens [3]): 0.411 µg·h/mL; Activity (Homo sapiens [4]): 2%; Activity (Homo sapiens [5]): 1%; Activity (Homo sapiens [6]): 0%; Activity (Homo sapiens [7]): 5%; Activity (Homo sapiens [8]): 6%; Activity (Homo sapiens [9]): 3%; Activity (Homo sapiens [10]): 12%; Activity (Homo sapiens [11]): 0%; Activity (Homo sapiens [12]): 4%; Activity (Homo sapiens [13]): 5%; Activity (Homo sapiens [14]): 0%; Activity (Homo sapiens [15]): 3%; Activity (Homo sapiens [16]): 35%; Activity (Homo sapiens [17]): 4%; Activity (Homo sapiens [18]): 4%; Activity (Homo sapiens [19]): 35%; Activity (Homo sapiens [20]): 3%; AUC at 48 h [21]: 5810 ng·h/mL; Activity (Homo sapiens [22]): 3%; Activity (Homo sapiens [23]): 45%; Activity (Homo sapiens [24]): 0%; Activity (Homo sapiens [25]): 1%; Activity (Homo sapiens [26]): 0%; Activity (Homo sapiens [27]): 4%; Activity (Homo sapiens [28]): 3%; Activity (Homo sapiens [29]): 2%; Activity (Homo sapiens [30]): 3%; Activity (Homo sapiens [31]): 2%; Activity (Homo sapiens [32]): 0%; Activity (Homo sapiens [33]): 4%; Activity (Homo sapiens [34]): 2%; Activity (Homo sapiens [35]): 55%; Activity (Homo sapiens [36]): 6%; Activity (Homo sapiens [37]): 0%; Activity (Homo sapiens [38]): 6%; Cmax [39]: 313 ng/mL; Activity (Homo sapiens [40]): 1%; Cmax (clinical): 268 ng/mL; Activity (Homo sapiens [41]): 0%; AUC (Homo sapiens [42]): 4.6 µg·h/mL; Activity (Homo sapiens [43]): 0%; AUC at 48 h [44]: 6110 ng·h/mL; Activity (Homo sapiens [45]): 2%; Activity (Homo sapiens [46]): 0%; Activity (Homo sapiens [47]): 2%; Activity (Homo sapiens [48]): 7%; Activity (Homo sapiens [49]): 3%; Activity (Homo sapiens [50]): 59%; Activity (Homo sapiens [51]): 3%; Activity (Homo sapiens [52]): 5%; Activity (Homo sapiens [53]): 9%
